# Test results: the M2OR odorant receptor database
# What was measured:
# Conditions in all cases: stereoisomer not certain
# UniProt Q8VGX3 = target: T1, UniProt Q8VGX3
# T1 sequence (whole entry): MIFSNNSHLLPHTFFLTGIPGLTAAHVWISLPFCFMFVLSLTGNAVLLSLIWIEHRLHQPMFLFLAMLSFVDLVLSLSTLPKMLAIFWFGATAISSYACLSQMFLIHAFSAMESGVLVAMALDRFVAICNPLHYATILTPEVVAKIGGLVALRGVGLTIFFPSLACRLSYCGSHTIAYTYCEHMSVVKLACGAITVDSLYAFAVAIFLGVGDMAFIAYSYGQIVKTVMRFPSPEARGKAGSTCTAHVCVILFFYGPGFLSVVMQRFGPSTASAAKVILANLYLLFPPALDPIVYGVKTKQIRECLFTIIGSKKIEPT
# Outline: (§1)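 Each receptor–molecule pair is labelled responsive or non-responsive (inactive) according to whether the original authors judged the measured signal statistically different from baseline. The data were taken from the main text and supplementary material of published papers and checked for typos and inconsistencies. Assay methods differed by source, with transient luciferase assays in mammalian cell lines being common.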
# UniProt Q8VGX5 = target: T2, UniProt Q8VGX5
# T2 sequence (whole entry): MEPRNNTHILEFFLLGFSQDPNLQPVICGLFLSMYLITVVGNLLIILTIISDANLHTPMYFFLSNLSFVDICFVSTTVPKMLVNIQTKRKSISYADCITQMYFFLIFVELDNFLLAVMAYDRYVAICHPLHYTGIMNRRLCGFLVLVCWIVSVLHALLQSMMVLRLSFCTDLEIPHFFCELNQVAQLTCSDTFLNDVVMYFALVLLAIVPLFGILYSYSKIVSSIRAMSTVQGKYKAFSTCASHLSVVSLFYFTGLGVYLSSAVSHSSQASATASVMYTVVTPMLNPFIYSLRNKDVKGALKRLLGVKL
# Outline: as §1
# UniProt Q8VGZ2 = target: T3, UniProt Q8VGZ2
# T3 sequence (whole entry): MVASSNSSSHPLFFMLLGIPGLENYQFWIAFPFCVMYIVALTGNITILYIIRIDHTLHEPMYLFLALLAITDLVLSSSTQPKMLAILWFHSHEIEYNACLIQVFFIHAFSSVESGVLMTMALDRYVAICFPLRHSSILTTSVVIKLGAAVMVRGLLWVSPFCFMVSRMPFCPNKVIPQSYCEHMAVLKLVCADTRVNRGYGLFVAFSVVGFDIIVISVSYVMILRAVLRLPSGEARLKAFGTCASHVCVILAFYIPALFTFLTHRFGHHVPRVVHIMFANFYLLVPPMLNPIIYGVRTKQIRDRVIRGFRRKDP
# Outline: as §1
# UniProt Q8VGZ7 = target: T4, UniProt Q8VGZ7
# T4 sequence (whole entry): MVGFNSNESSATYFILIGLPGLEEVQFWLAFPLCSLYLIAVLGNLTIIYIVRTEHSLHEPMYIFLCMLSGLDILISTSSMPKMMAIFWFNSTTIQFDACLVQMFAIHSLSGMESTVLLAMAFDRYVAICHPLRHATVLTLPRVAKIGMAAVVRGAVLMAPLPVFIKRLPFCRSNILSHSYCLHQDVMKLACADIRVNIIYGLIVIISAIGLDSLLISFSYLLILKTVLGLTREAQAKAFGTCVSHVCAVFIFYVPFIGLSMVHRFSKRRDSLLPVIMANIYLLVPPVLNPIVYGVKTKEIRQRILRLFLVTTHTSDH
# Outline: as §1
# UniProt Q8VH16 = target: T5, UniProt Q8VH16
# T5 sequence (whole entry): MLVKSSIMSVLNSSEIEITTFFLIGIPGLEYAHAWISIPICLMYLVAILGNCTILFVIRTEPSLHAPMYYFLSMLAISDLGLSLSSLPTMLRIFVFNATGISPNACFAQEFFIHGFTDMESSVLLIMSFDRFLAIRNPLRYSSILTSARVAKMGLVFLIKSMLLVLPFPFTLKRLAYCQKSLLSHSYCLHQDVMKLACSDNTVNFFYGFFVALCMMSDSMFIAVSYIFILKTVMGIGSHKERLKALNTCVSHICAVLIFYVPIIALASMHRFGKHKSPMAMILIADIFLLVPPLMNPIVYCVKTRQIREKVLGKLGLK
# Outline: as §1
# UniProt Q8VH20 = target: T6, UniProt Q8VH20
# T6 sequence (whole entry): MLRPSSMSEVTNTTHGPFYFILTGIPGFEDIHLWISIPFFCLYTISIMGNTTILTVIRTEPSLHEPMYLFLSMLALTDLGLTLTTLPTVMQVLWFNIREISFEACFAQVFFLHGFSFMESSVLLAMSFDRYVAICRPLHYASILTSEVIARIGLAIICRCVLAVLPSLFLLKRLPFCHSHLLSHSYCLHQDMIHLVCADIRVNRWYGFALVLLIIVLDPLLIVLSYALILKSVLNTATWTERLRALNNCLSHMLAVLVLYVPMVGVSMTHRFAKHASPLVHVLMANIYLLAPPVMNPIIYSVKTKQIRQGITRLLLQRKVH
# Outline: as §1
# UniProt Q8VGX8 = target: T7, UniProt Q8VGX8
# T7 sequence (whole entry): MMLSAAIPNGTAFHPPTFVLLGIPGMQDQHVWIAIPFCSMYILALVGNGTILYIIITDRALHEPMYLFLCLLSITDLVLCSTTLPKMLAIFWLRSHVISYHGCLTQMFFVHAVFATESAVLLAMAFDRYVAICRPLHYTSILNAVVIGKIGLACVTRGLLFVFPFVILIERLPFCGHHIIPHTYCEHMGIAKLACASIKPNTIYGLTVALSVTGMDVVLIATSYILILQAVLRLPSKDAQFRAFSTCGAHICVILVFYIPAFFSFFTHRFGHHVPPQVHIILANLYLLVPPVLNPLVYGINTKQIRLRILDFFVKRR
# Outline: as §1
# UniProt Q8VH18 = target: UniProt Q8VH18
# Outline: as §1
# UniProt Q8VGY6 = target: T8, UniProt Q8VGY6
# T8 sequence (whole entry): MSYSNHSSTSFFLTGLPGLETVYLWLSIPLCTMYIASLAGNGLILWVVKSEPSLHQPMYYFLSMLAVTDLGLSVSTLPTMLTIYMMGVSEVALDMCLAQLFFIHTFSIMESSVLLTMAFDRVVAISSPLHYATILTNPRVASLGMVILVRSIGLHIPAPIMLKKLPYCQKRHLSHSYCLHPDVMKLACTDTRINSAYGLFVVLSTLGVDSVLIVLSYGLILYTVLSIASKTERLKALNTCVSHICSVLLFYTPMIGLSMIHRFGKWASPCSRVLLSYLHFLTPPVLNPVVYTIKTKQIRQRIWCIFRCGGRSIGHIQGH
# Outline: as §1
# UniProt Q8VH10 = target: T9, UniProt Q8VH10
# T9 sequence (whole entry): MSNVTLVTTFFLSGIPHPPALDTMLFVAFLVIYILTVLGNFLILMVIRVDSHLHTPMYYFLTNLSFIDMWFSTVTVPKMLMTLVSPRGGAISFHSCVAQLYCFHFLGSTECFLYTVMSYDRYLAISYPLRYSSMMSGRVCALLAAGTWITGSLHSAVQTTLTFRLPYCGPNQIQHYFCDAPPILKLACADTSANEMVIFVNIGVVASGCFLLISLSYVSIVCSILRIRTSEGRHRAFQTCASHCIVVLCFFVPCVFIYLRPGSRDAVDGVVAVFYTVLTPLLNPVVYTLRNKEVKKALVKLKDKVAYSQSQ
# Outline: as §1
# 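Further: active if original authors judged signal statistically different from baseline.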
# Chain of UniProt Q8VH18 (Q8VH18 as listed by the source): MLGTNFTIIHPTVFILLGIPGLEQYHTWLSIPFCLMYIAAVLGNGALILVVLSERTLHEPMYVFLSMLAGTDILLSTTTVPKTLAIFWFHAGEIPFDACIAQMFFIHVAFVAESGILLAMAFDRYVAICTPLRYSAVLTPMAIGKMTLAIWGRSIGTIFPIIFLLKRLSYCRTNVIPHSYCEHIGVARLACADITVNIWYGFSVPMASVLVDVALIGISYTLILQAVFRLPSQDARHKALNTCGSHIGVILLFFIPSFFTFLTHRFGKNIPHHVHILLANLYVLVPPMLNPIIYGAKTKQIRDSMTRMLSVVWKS
SMILES,odorant receptor agonist call (UniProt Q8VGX3),odorant receptor agonist call (UniProt Q8VGX5),odorant receptor agonist call (UniProt Q8VGZ2),odorant receptor agonist call (UniProt Q8VGZ7),odorant receptor agonist call (UniProt Q8VH16),odorant receptor agonist call (UniProt Q8VH20),odorant receptor agonist call (UniProt Q8VGX8),odorant receptor agonist call (UniProt Q8VH18),odorant receptor agonist call (UniProt Q8VGY6),odorant receptor agonist call (UniProt Q8VH10)
O=Cc1ccc2c(c1)OCO2,inactive,active,inactive,inactive,inactive,inactive,–,–,–,–
O=C(O)CCCCCCCBr,–,–,–,–,–,–,active,active,–,–
CC(C=O)Cc1ccc2c(c1)OCO2 (stereo unspecified),inactive,active,inactive,inactive,inactive,inactive,–,–,–,–
C=CCc1ccccc1,–,inactive,inactive,inactive,–,inactive,inactive,–,inactive,inactive
CSSC,inactive,inactive,inactive,inactive,inactive,inactive,–,–,–,–
O=Cc1ccccc1,inactive,inactive,inactive,inactive,inactive,inactive,–,–,–,–
CCCCC(Br)C(=O)O (stereo unspecified),inactive,inactive,inactive,inactive,inactive,active,–,–,–,–
CCC1CCC(=O)O1 (stereo unspecified),–,inactive,inactive,inactive,–,inactive,inactive,–,inactive,inactive
O=CC=Cc1ccccc1,inactive,inactive,inactive,inactive,inactive,inactive,–,–,–,–
Cc1ccc(OC(=O)Cc2ccccc2)cc1,inactive,inactive,inactive,inactive,inactive,active,–,–,–,–
O=c1cc(O)c2ccccc2o1,inactive,inactive,inactive,inactive,inactive,inactive,inactive,–,inactive,inactive
CCCCCCC(Br)C(=O)O (stereo unspecified),inactive,inactive,inactive,inactive,inactive,active,–,–,–,–
OCc1ccc2c(c1)OCO2,inactive,inactive,inactive,inactive,inactive,inactive,–,–,–,–
Oc1ccccc1Br,inactive,inactive,inactive,inactive,inactive,inactive,–,–,–,–
C=CCOC(=O)Cc1ccccc1,inactive,active,inactive,inactive,inactive,inactive,inactive,–,inactive,active
COc1ccc(C=O)cc1,inactive,inactive,inactive,inactive,inactive,inactive,–,–,–,–
C=C(C)C1CC=C(C=O)CC1 (stereo unspecified),inactive,inactive,inactive,inactive,inactive,inactive,–,–,–,–
